In ChEMBL document CHEMBL3044834, “Novel protoporphyrinogen oxidase inhibitors: 3H-pyrazolo[3,4-d][1,2,3]triazin-4-one derivatives” (J Agric Food Chem, 2008):

Test system: Echinochloa crus-galli
Experiment: Herbicidal activity against Echinochloa crus-galli (barnyard grass) assessed as inhibition of fresh weed plant weight at 1500 g/ha using pre-emergence treatment protocol
Format: functional

Row | SMILES | inhibition at 1500 g/ha
1 | C=CCN1C(=O)COc2cc(F)c(-n3nnc4nn(CCC)cc4c3=O)cc21 | 60.4%

Test system: Digitaria sanguinalis
Experiment: Herbicidal activity against Digitaria sanguinalis (hairy crabgrass) assessed as inhibition of fresh weed plant weight at 750 g/ha using post-emergence treatment protocol
Format: functional
Procedure, shortened: (§1)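 Test compounds made up as emulsions by dissolving in 100 µL N,N-dimethylformamide, then adding a little Tween 20 and water. For post-emergence, weed seedlings at one leaf and one stem were sprayed at the same rates as the pre-emergence test. Fresh weight was recorded 15 days after treatment and expressed as percent inhibition versus controls. All treatments were run in triplicate.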

Row | SMILES | inhibition at 750 g/ha
2 | C=CCN1C(=O)COc2cc(F)c(-n3nnc4nn(CCC)cc4c3=O)cc21 | 0%

Test system: Amaranthus retroflexus
Experiment: Herbicidal activity against Amaranthus retroflexus assessed as inhibition of fresh weed plant weight at 750 g/ha using pre-emergence treatment protocol
Format: functional
Procedure, shortened: as §1

Row | SMILES | inhibition at 750 g/ha
3 | C=CCN1C(=O)COc2cc(F)c(-n3nnc4nn(CCC)cc4c3=O)cc21 | 100%

Test system: Amaranthus retroflexus
Experiment: Herbicidal activity against Amaranthus retroflexus assessed as inhibition of fresh weed plant weight at 375 g/ha using post-emergence treatment protocol
Format: functional
Procedure, shortened: as §1

Row | SMILES | inhibition at 375 g/ha
4 | C=CCN1C(=O)COc2cc(F)c(-n3nnc4nn(CCC)cc4c3=O)cc21 | 85.4%

Test system: Brassica rapa subsp. oleifera
Experiment: Herbicidal activity against Brassica rapa subsp. oleifera assessed as inhibition of fresh weed plant weight at 187.5 g/ha using post-emergence treatment protocol
Format: functional
Procedure, shortened: as §1

Row | SMILES | inhibition at 187.5 g/ha
5 | C=CCN1C(=O)COc2cc(F)c(-n3nnc4nn(CCC)cc4c3=O)cc21 | 0%

Test system: Echinochloa crus-galli
Experiment: Herbicidal activity against Echinochloa crus-galli (barnyard grass) assessed as inhibition of fresh weed plant weight at 375 g/ha using pre-emergence treatment protocol
Format: functional
Procedure, shortened: as §1

Row | SMILES | inhibition at 375 g/ha
6 | C=CCN1C(=O)COc2cc(F)c(-n3nnc4nn(CCC)cc4c3=O)cc21 | 16%

Test system: Digitaria sanguinalis
Experiment: Herbicidal activity against Digitaria sanguinalis (hairy crabgrass) assessed as inhibition of fresh weed plant weight at 1500 g/ha using post-emergence treatment protocol
Format: functional
Procedure, shortened: as §1

Row | SMILES | inhibition at 1500 g/ha
7 | C=CCN1C(=O)COc2cc(F)c(-n3nnc4nn(CCC)cc4c3=O)cc21 | 0%

Test system: Digitaria sanguinalis
Experiment: Herbicidal activity against Digitaria sanguinalis (hairy crabgrass) assessed as inhibition of fresh weed plant weight at 375 g/ha using post-emergence treatment protocol
Format: functional
Procedure, shortened: as §1

Row | SMILES | inhibition at 375 g/ha
8 | C=CCN1C(=O)COc2cc(F)c(-n3nnc4nn(CCC)cc4c3=O)cc21 | 0%

Test system: Amaranthus retroflexus
Experiment: Herbicidal activity against Amaranthus retroflexus assessed as inhibition of fresh weed plant weight at 187.5 g/ha using post-emergence treatment protocol
Format: functional
Procedure, shortened: as §1

Row | SMILES | inhibition at 187.5 g/ha
9 | C=CCN1C(=O)COc2cc(F)c(-n3nnc4nn(CCC)cc4c3=O)cc21 | 7.3%

Test system: Brassica rapa subsp. oleifera
Experiment: Herbicidal activity against Brassica rapa subsp. oleifera assessed as inhibition of fresh weed plant weight at 750 g/ha using post-emergence treatment protocol
Format: functional
Procedure, shortened: as §1

Row | SMILES | inhibition at 750 g/ha
10 | C=CCN1C(=O)COc2cc(F)c(-n3nnc4nn(CCC)cc4c3=O)cc21 | 33.7%

Test system: Echinochloa crus-galli
Experiment: Herbicidal activity against Echinochloa crus-galli (barnyard grass) assessed as inhibition of fresh weed plant weight at 187.5 g/ha using pre-emergence treatment protocol
Format: functional
Procedure, shortened: as §1

Row | SMILES | inhibition at 187.5 g/ha
11 | C=CCN1C(=O)COc2cc(F)c(-n3nnc4nn(CCC)cc4c3=O)cc21 | 10.8%

Test system: Amaranthus retroflexus
Experiment: Herbicidal activity against Amaranthus retroflexus assessed as inhibition of fresh weed plant weight at 750 g/ha using post-emergence treatment protocol
Format: functional
Procedure, shortened: as §1

Row | SMILES | inhibition at 750 g/ha
12 | C=CCN1C(=O)COc2cc(F)c(-n3nnc4nn(CCC)cc4c3=O)cc21 | 100%

Test system: Digitaria sanguinalis
Experiment: Herbicidal activity against Digitaria sanguinalis (hairy crabgrass) assessed as inhibition of fresh weed plant weight at 1500 g/ha using pre-emergence treatment protocol
Format: functional

Row | SMILES | inhibition at 1500 g/ha
13 | C=CCN1C(=O)COc2cc(F)c(-n3nnc4nn(CCC)cc4c3=O)cc21 | 78.6%

Test system: Digitaria sanguinalis
Experiment: Herbicidal activity against Digitaria sanguinalis (hairy crabgrass) assessed as inhibition of fresh weed plant weight at 187.5 g/ha using pre-emergence treatment protocol
Format: functional

Row | SMILES | inhibition at 187.5 g/ha
14 | C=CCN1C(=O)COc2cc(F)c(-n3nnc4nn(CCC)cc4c3=O)cc21 | 4.3%

Test system: Amaranthus retroflexus
Experiment: Herbicidal activity against Amaranthus retroflexus assessed as inhibition of fresh weed plant weight at 1500 g/ha using post-emergence treatment protocol
Format: functional
Procedure, shortened: as §1

Row | SMILES | inhibition at 1500 g/ha
15 | C=CCN1C(=O)COc2cc(F)c(-n3nnc4nn(CCC)cc4c3=O)cc21 | 100%

Test system: Brassica rapa subsp. oleifera
Experiment: Herbicidal activity against Brassica rapa subsp. oleifera assessed as inhibition of fresh weed plant weight at 375 g/ha using pre-emergence treatment protocol
Format: functional

Row | SMILES | inhibition at 375 g/ha
16 | C=CCN1C(=O)COc2cc(F)c(-n3nnc4nn(CCC)cc4c3=O)cc21 | 55.2%

Test system: Amaranthus retroflexus
Experiment: Herbicidal activity against Amaranthus retroflexus assessed as inhibition of fresh weed plant weight at 187.5 g/ha using pre-emergence treatment protocol
Format: functional

Row | SMILES | inhibition at 187.5 g/ha
17 | C=CCN1C(=O)COc2cc(F)c(-n3nnc4nn(CCC)cc4c3=O)cc21 | 27.9%

Test system: Brassica rapa subsp. oleifera
Experiment: Herbicidal activity against Brassica rapa subsp. oleifera assessed as inhibition of fresh weed plant weight at 1500 g/ha using post-emergence treatment protocol
Format: functional
Procedure, shortened: as §1

Row | SMILES | inhibition at 1500 g/ha
18 | C=CCN1C(=O)COc2cc(F)c(-n3nnc4nn(CCC)cc4c3=O)cc21 | 50.3%

Test system: Echinochloa crus-galli
Experiment: Herbicidal activity against Echinochloa crus-galli (barnyard grass) assessed as inhibition of fresh weed plant weight at 375 g/ha using post-emergence treatment protocol
Format: functional
Procedure, shortened: as §1

Row | SMILES | inhibition at 375 g/ha
19 | C=CCN1C(=O)COc2cc(F)c(-n3nnc4nn(CCC)cc4c3=O)cc21 | 2.4%

Test system: Digitaria sanguinalis
Experiment: Herbicidal activity against Digitaria sanguinalis (hairy crabgrass) assessed as inhibition of fresh weed plant weight at 187.5 g/ha using post-emergence treatment protocol
Format: functional
Procedure, shortened: as §1

Row | SMILES | inhibition at 187.5 g/ha
20 | C=CCN1C(=O)COc2cc(F)c(-n3nnc4nn(CCC)cc4c3=O)cc21 | 0%

Test system: Digitaria sanguinalis
Experiment: Herbicidal activity against Digitaria sanguinalis (hairy crabgrass) assessed as inhibition of fresh weed plant weight at 750 g/ha using pre-emergence treatment protocol
Format: functional

Row | SMILES | inhibition at 750 g/ha
21 | C=CCN1C(=O)COc2cc(F)c(-n3nnc4nn(CCC)cc4c3=O)cc21 | 54.3%

Test system: Echinochloa crus-galli
Experiment: Herbicidal activity against Echinochloa crus-galli (barnyard grass) assessed as inhibition of fresh weed plant weight at 750 g/ha using post-emergence treatment protocol
Format: functional
Procedure, shortened: as §1

Row | SMILES | inhibition at 750 g/ha
22 | C=CCN1C(=O)COc2cc(F)c(-n3nnc4nn(CCC)cc4c3=O)cc21 | 5.4%

Test system: Digitaria sanguinalis
Experiment: Herbicidal activity against Digitaria sanguinalis (hairy crabgrass) assessed as inhibition of fresh weed plant weight at 375 g/ha using pre-emergence treatment protocol
Format: functional

Row | SMILES | inhibition at 375 g/ha
23 | C=CCN1C(=O)COc2cc(F)c(-n3nnc4nn(CCC)cc4c3=O)cc21 | 39.1%

Test system: Amaranthus retroflexus
Experiment: Herbicidal activity against Amaranthus retroflexus assessed as inhibition of fresh weed plant weight at 1500 g/ha using pre-emergence treatment protocol
Format: functional

Row | SMILES | inhibition at 1500 g/ha
24 | C=CCN1C(=O)COc2cc(F)c(-n3nnc4nn(CCC)cc4c3=O)cc21 | 100%

Test system: Brassica rapa subsp. oleifera
Experiment: Herbicidal activity against Brassica rapa subsp. oleifera assessed as inhibition of fresh weed plant weight at 375 g/ha using post-emergence treatment protocol
Format: functional
Procedure, shortened: as §1

Row | SMILES | inhibition at 375 g/ha
25 | C=CCN1C(=O)COc2cc(F)c(-n3nnc4nn(CCC)cc4c3=O)cc21 | 29.1%

Test system: Brassica rapa subsp. oleifera
Experiment: Herbicidal activity against Brassica rapa subsp. oleifera assessed as inhibition of fresh weed plant weight at 1500 g/ha using pre-emergence treatment protocol
Format: functional

Row | SMILES | inhibition at 1500 g/ha
26 | C=CCN1C(=O)COc2cc(F)c(-n3nnc4nn(CCC)cc4c3=O)cc21 | 88.7%

Test system: Echinochloa crus-galli
Experiment: Herbicidal activity against Echinochloa crus-galli (barnyard grass) assessed as inhibition of fresh weed plant weight at 1500 g/ha using post-emergence treatment protocol
Format: functional
Procedure, shortened: as §1

Row | SMILES | inhibition at 1500 g/ha
27 | C=CCN1C(=O)COc2cc(F)c(-n3nnc4nn(CCC)cc4c3=O)cc21 | 11.2%

Test system: Echinochloa crus-galli
Experiment: Herbicidal activity against Echinochloa crus-galli (barnyard grass) assessed as inhibition of fresh weed plant weight at 187.5 g/ha using post-emergence treatment protocol
Format: functional
Procedure, shortened: as §1

Row | SMILES | inhibition at 187.5 g/ha
28 | C=CCN1C(=O)COc2cc(F)c(-n3nnc4nn(CCC)cc4c3=O)cc21 | 0%

Test system: Amaranthus retroflexus
Experiment: Herbicidal activity against Amaranthus retroflexus assessed as inhibition of fresh weed plant weight at 375 g/ha using pre-emergence treatment protocol
Format: functional

Row | SMILES | inhibition at 375 g/ha
29 | C=CCN1C(=O)COc2cc(F)c(-n3nnc4nn(CCC)cc4c3=O)cc21 | 100%

Test system: Brassica rapa subsp. oleifera
Experiment: Herbicidal activity against Brassica rapa subsp. oleifera assessed as inhibition of fresh weed plant weight at 750 g/ha using pre-emergence treatment protocol
Format: functional

Row | SMILES | inhibition at 750 g/ha
30 | C=CCN1C(=O)COc2cc(F)c(-n3nnc4nn(CCC)cc4c3=O)cc21 | 69.4%

Test system: Echinochloa crus-galli
Experiment: Herbicidal activity against Echinochloa crus-galli (barnyard grass) assessed as inhibition of fresh weed plant weight at 750 g/ha using pre-emergence treatment protocol
Format: functional

Row | SMILES | inhibition at 750 g/ha
31 | C=CCN1C(=O)COc2cc(F)c(-n3nnc4nn(CCC)cc4c3=O)cc21 | 35.9%

Test system: Brassica rapa subsp. oleifera
Experiment: Herbicidal activity against Brassica rapa subsp. oleifera assessed as inhibition of fresh weed plant weight at 187.5 g/ha using pre-emergence treatment protocol
Format: functional

Row | SMILES | inhibition at 187.5 g/ha
32 | C=CCN1C(=O)COc2cc(F)c(-n3nnc4nn(CCC)cc4c3=O)cc21 | 13.4%
